TDP2 inh: TDP2 (human) inhibition, absorbance primary screen. O95551. recombinant TDP2, T5PNP hydrolysis, p-nitrophenol absorbance 415 nm. inhibition, % at 12.8 µM. 0.34% of 370,000 active;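 active = inhibition above the mean of all tested compounds plus 3 SD, set per campaign, cut at about 25% in these data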;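 note: 0% = DMSO with enzyme and 100% = buffer with substrate but no TDP2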
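test system = human TDP2 enzyme | input = TDP2 enzyme at 120 nM final | medium = 50 mM Tris-HCl pH 7.5 with Mg2+, KCl, DTT, BSA | also added = T5PNP substrate, 5 mM | times = 2 h at 37 °C | technique = epi absorbance | benchmarks = high control without enzyme, low control DMSO plus TDP2 | replication = each compound tested once, singlicate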
GSTO1 counter: counter-screen for RBBP9 inhibitors: inhibitors of human GSTO1. P78417. recombinant GSTO1, activity-based probe fluorescence polarization. inhibition, % at 5.96 µM. 1.1% of 300,000 active. AID 1974;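 active = inhibition above the campaign mean inhibition plus 3 SD, cut at about 35% in these data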;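 note: 0% = GSTO1-1 with DMSO and 100% = wells lacking GSTO1-1 enzyme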
Target sequence (P78417 whole entry, looked up): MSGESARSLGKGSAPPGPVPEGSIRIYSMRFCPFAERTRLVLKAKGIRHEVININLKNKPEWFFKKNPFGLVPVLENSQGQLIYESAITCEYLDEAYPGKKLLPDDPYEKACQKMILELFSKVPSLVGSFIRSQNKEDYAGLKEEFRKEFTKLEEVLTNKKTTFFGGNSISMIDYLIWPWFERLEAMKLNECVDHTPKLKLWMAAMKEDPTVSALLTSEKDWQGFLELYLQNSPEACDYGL
PAD4 FP inh: PAD4 (human) enzyme inhibition | Q9UM07 | recombinant PAD4, RCA probe fluorescence polarization | inhibition, % at 6.36 µM | 0.41% of 330,000 active;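 active = percent inhibition above a cutoff equal to the mean of all tested compounds plus 3 SD, cut at about 15% in these data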;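 note: 0% = PAD4 with RCA probe and DMSO and 100% = probe without PAD4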
Fh CTSL1 inh: counter-screen for PFM18AAP inhibitors: inhibitors of F. hepatica cathepsin L1; recombinant F. hepatica cathepsin L1, Z-Leu-Arg-MCA fluorescence; inhibition, % at 5.96 µM; 0.49% of 300,000 active; AID 1906;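 active = inhibition above the mean of all tested compounds plus 3 SD, set per screening campaign, cut at about 17% in these data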;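 note: 0% = plate median of test compound wells and 100% = 1 µM Z-Phe-Ala-diazomethylketone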
PRMT1 FP inh: inhibitors of human PRMT1 | Q99873 | inhibition, % at 2.79 µM | recombinant PRMT1, activity-based probe fluorescence polarization | 1.3% of 370,000 active;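 active = inhibition above about 21% made by adding two undisclosed values, limit read from the data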
PRMT1 confirm: confirmation of human PRMT1 inhibitors. shares compounds with PRMT1 FP inh. recombinant His-PRMT1, activity-based probe fluorescence polarization. inhibition, % at 2.79 µM. 42% of 3,300 active. AID 687036;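 active = mean inhibition across replicates above the hit cutoff derived for the earlier primary screen, cut at about 22% in these data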
Starred values were filed as active, the others as inactive; x = not tested or not shown. An excerpt weighted towards active compounds, which were near 2.5% of everything screened.

SMILES	TDP2 inh	GSTO1 counter	PAD4 FP inh	Fh CTSL1 inh	PRMT1 FP inh	PRMT1 confirm
COc1ccc(-c2nnc3sc(-c4ccccn4)nn23)cc1	x	-3	-5	0	x	x
COc1ccc(-n2c(COc3ccc(C)cc3)nnc2SCC(=O)c2ccc(-c3ccccc3)cc2)cc1	-9	x	x	x	-3	x
Cc1nn(CCC(=O)NNC(=O)Nc2ccccc2F)c(C)c1[N+](=O)[O-]	5	x	x	x	-1	x
O=C(Cn1nnc(-c2ccncc2)n1)Nc1ccc(Cl)cc1	-11	x	x	x	-9	x
CC(C)(CCC(=S)N1CCOCC1)C1CCCCC1	-19	1	-1	-3	37*	6
Cc1cc(C)c2c(N)c(C(=O)c3ccccc3)oc2n1	6	20	2	0	-1	x
O=C(CSCc1ccco1)c1cccs1	6	5	1	3	25*	70*
Cc1ccc(CNC(=O)COC(=O)c2cccc(S(=O)(=O)N3CCCCC3)c2)cc1	0	x	-2	x	86*	0
O=C(OCC(=O)C12CC3CC(CC(C3)C1)C2)c1ccc(O)cc1	3	x	1	x	56*	-7
COC(=O)[C@@]1(Sc2ccc(C)cc2)CC(=O)N[C@@H]1c1ccco1	-3	x	x	x	52*	1
COc1ccc(NC(=O)CSc2c3c(nc4ccccc24)CCCC3)c(OC)c1	-22	-8	11	-4	26*	26*
O=c1[nH]c2cc3c(cc2cc1CN(Cc1cccs1)Cc1nnnn1Cc1ccco1)OCCO3	7	7	1	1	58*	33*
Cc1cc([N+](=O)[O-])cc2c1NC(=O)C2(O)N1CCCCCC1 (centres undefined)	-4	0	-2	3	1	x
c1ccc(CNC2CCC23CCC(c2ccccc2)CC3)cc1 (centres undefined)	-7	x	x	x	-6	x
COc1ccccc1NC(=O)CSC1=NC(=O)C(NC(C)=O)C(=O)N1 (centres undefined)	4	0	8	1	25*	9
C#CCCCN([C@H](C(=O)OC)C(C)C)S(=O)(=O)c1ccccc1Br	-18	x	x	x	-6	x
Cc1cccc2sc(N(CCCN(C)C)C(=O)c3ccc4ncsc4c3)nc12	1	9	8	2	29*	11
FC(F)(F)c1ccc(Cl)c(-n2c(-c3cc(-c4ccco4)[nH]n3)n[nH]c2=S)c1	9	-9	-7	-3	25*	28*
CN(CC(=O)N1CCOCC1)C(=O)CSc1nc2ccccc2s1	6	-7	1	-3	26*	34*
C[C@H]1[C@H](NC(=O)c2cccc(C(F)(F)F)c2)CC[C@@]23CCCN2C(=O)CCC[C@@H]13	9	x	x	x	-4	x
c1ccc(-c2cc3c(N4CCCC4)ncnc3s2)cc1	-5	2	-3	1	40*	0
CC(=O)c1sc(NC(=O)CCNC(=O)c2ccco2)nc1-c1ccccc1	-13	-4	1	3	3	x
CC(=O)c1cc(-c2ccc3nonc3c2)c(=O)n2c1CCC2	-4	x	x	x	-2	x
C=CCN(C)C(C#Cc1ccccc1)c1ccccc1C(F)(F)F (centres undefined)	6	x	x	x	-1	x
COc1cc2ccccc2cc1C(=O)NNC(=O)c1ccccc1O	-2	-3	-1	-1	40*	-4
SMILES	TDP2 inh	GSTO1 counter	PAD4 FP inh	Fh CTSL1 inh	PRMT1 FP inh	PRMT1 confirm
COc1cccc(C(=O)NC2C(=O)N3C(C(=O)O)=C(COC(C)=O)CSC23)c1 (centres undefined)	8	x	3	x	29*	34*
Oc1[nH]c2ccccc2c1N=Nc1nc2ccccc2s1	-14	-78	-2	-1	-3	x
O=c1c2ccccc2sn1-c1ccc(Cl)cc1	-8	x	x	x	90*	86*
CCN(C(=O)CSc1nnc(-c2cccnc2)n1Cc1ccco1)c1ccccc1C	-3	x	x	x	3	x
O=S(=O)(c1ccc(F)cc1)N1CN(Cc2ccco2)c2nc3ccccc3nc21	0	7	6	2	26*	3
O=c1cc(-c2ccc(O)cc2)oc2c(O)c(O)c(O)c(O)c12	4	27	-5	-1	52*	16

Compound activity deposited in PubChem by The Scripps Research Institute Molecular Screening Center.
